One may read the IC50 as the concentration that inhibits the measured activity by half. Read a high IC50 as lower potency. What is called Ki is the equilibrium dissociation constant of an inhibitor or competing ligand from its target. A low value points to a stronger hold on the target.

The results in this text go back to ChEMBL document CHEMBL3044605, “Inhibition of the Fe(4)S(4)-cluster-containing protein IspH (LytB): electron paramagnetic resonance, metallacycles, and mechanisms” (J Am Chem Soc, 2010).

The target in the assay is T1, 4-hydroxy-3-methylbut-2-enyl diphosphate reductase (Aquifex aeolicus (strain VF5), UniProt O67625).
T1 sequence (O67625 whole entry): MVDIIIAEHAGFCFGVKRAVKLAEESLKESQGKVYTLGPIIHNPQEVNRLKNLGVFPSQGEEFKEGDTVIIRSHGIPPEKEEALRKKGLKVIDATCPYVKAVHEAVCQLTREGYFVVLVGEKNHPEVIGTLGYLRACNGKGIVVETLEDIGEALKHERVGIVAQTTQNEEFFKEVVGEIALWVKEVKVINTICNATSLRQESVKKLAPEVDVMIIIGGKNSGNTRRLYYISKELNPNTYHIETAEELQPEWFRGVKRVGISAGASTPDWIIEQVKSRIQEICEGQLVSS
The assay is described as follows: Inhibition of Aquifex aeolicus IspH expressed in Escherichia coli BL21 (DE3) using HMBPP substrate. The assay is classed as single protein. Summed up: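 A. aeolicus IspH expressed in BL-21(DE3), Ni-NTA purified, Fe4S4 cluster reconstituted anaerobically (DTT, sulfur, FeCl3; A410/A280 ≥0.38). Anaerobic assay, room temp, pH 8.0 Tris/NaCl/glycerol buffer, 0.4 mM dithionite, 2 mM methyl viologen, 72 nM IspH. Inhibitor preincubated 10 min, then 34 μM HMBPP added. Initial rates at 732 nm, dose-response fit for IC50; Ki via Cheng-Prusoff (KM 7 μM).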

Some results are limits rather than exact numbers.

`Cc1ccc[n+](CC(O)(P(=O)([O-])O)P(=O)(O)O)c1` (configuration not stated): it took 540 µM to reach half-maximal inhibition (IC50). `CC(Cc1cccnc1)(P(=O)(O)O)P(=O)(O)O` gave an IC50 above 1000 µM.

With `O=P(O)(O)OP(=O)(O)OCc1cccnc1`, the IC50 stood at 38 µM. This counts as double-digit micromolar. In the case of `O=P(O)(O)OP(=O)(O)OCc1ccc(Cl)nc1`, half-maximal inhibition (IC50) required 3700 µM. On the same count and under the same terms, as for `O=P(O)(O)C(CNc1ccccn1)P(=O)(O)O`, the figure is above 1000 µM.

`O=P(O)(O)C(O)(Cc1ccccn1)P(=O)(O)O` gave an IC50 of 485 µM.

For `Cc1ccnc(NC(P(=O)(O)O)P(=O)(O)O)c1`, half-maximal inhibition (IC50) required 67 µM. `O=P(O)(O)C(Cc1cccnc1)P(=O)(O)O`: the IC50 is above 1000 µM. In turn, `C[n+]1cccc(CC(O)(P(=O)(O)O)P(=O)(O)O)c1` registered an IC50 above 1000 µM. As for `N#CCCOP(=O)(O)OP(=O)(O)O` [2-CYANOETHYL DIPHOSPHATE], it took 53 µM to reach half-maximal inhibition (IC50).

In turn, `O=P(O)(O)OP(=O)(O)OCC#CCO` [4-HYDROXYBUT-2-YNYL DIPHOSPHATE] returned an IC50 of 26 µM. `O=P(O)(O)OP(=O)(O)OCc1ccccn1` [(PYRIDIN-2-YL)-METHYL-DIPHOSPHATE] showed an IC50 of 1200 µM. Take `O=P(O)(O)OP(=O)(O)OCc1ccncc1` [(PYRIDIN-4-YL)-METHYL-DIPHOSPHATE]: the IC50 was found to be 149 µM. This IC50 is about 8.1-fold lower than that of the compound before. In turn, `C#CCCOP(=O)(O)OP(=O)(O)O` [BUT-3-YNYL DIPHOSPHATE] had an IC50 of 0.45 µM and a Ki of 0.06 µM. In turn, `N#CCOP(=O)(O)OP(=O)(O)O` [CYANOMETHYL DIPHOSPHATE] registered an IC50 of 245 µM. In the case of `C#CCCCOP(=O)(O)OP(=O)(O)O` [PENT-4-YNYL DIPHOSPHATE], half-maximal inhibition (IC50) was put at 6.5 µM. With `C#CCOP(=O)(O)OP(=O)(O)O` [PROP-2-YNYL DIPHOSPHATE], the midpoint of inhibition, the IC50, lay at 6.7 µM.

On to `O=P(O)(O)OP(=O)(O)OCCc1cccnc1` [PYRIDIN-3-YL-ETHYL-DIPHOSPHATE], for which inhibition was half-maximal at 9.1 µM (IC50) and the Ki amounted to 1.2 µM. In turn, `O=P(O)(O)OP(=O)(O)OCCCc1cccnc1` [PYRIDIN-3-YL-PROPYL-DIPHOSPHATE] displayed an IC50 of 463 µM. `O=P(O)(O)C(O)(Cc1cccnc1)P(=O)(O)O` [RISEDRONIC ACID] showed an IC50 above 1000 µM.
